Data set [1] can be described thus: Solubility in simulated gastric fluid. It is filed as physicochemical. Conditions: read-out: S. Put shortly:
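Solubility in simulated gastric fluid, pH 1.2, in temperature-controlled shaking water baths. Samples were drawn, passed through a 0.22-µm filter, diluted in water/acetonitrile (60:40), and quantified by HPLC on a phenyl reverse-phase column.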

Data set [2] in a line: Solubility in pH 7.4 Phosphate buffer. It is filed as physicochemical. Put shortly: (§1)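 Solubility in 0.06 M phosphate buffer, pH 7.4, in temperature-controlled shaking water baths. Samples were drawn, passed through a 0.22-µm filter, diluted in water/acetonitrile (60:40), and quantified by HPLC on a phenyl reverse-phase column. Reported in mg/mL.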
For data set [3], the species on record is Rattus norvegicus. The data set is described as follows: Compound was tested for Antihyperlipidemic activity, activity is expressed as percent reduction of NEFAs. The data set is classed as functional. Put shortly:
(§2)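 Nine-week-old male Zucker diabetic fatty rats, n = 8/group, baseline-matched for plasma glucose. The highest test dose was given twice daily by oral gavage for 17 days. Tail-vein blood was drawn on days 0, 3, 7 and 17 for plasma glucose, insulin, triglycerides and NEFAs. The value is mean ± SEM percent reduction versus vehicle controls on day 17.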

The nature of data set [4]: Solubility in phosphate buffer at pH 7.4. It is filed as physicochemical. The gist of the method:
as §1

Data set [5] relates to Rattus norvegicus. Description: Compound was tested in vivo for Antihyperglycemic activity in diabetic rats, activity is expressed as percent reduction of plasma glucose. It is filed as functional. Put shortly:
as §2

For data set [6], the species on record is Rattus norvegicus. The data set is described as follows: Compound was tested for Antihyperlipidemic activity, activity is expressed as percent reduction of Triglycerides. It is filed as functional. The gist of the method:
as §2

In data set [7] the test system is Rattus norvegicus. Description: Compound was tested in vivo for Antihyperglycemic activity in diabetic rats, activity is expressed as percent reduction of HbA-1c. The data set is classed as functional. Put shortly:
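Male ZDF rats, nine weeks old, 8 per group, were matched at baseline on plasma glucose. They were dosed orally by gavage twice daily for 17 days at the maximum test dose. Glycosylated hemoglobin was measured on day 17. Data are mean ± SEM percent reduction relative to the vehicle control group.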

For three molecules, solubility and Reduction results are on record in ChEMBL document CHEMBL1131297, “N-(2-Benzoylphenyl)-L-tyrosine PPARgamma agonists. 3. Structure-activity relationship and optimization of the N-aryl substituent” (J Med Chem, 1998).

Molecules are shown by their SMILES. ≈ marks a conversion by molar mass, not a printed value. Some results are limits rather than exact numbers.

As to `Cc1oc(-c2ccccc2)nc1CCOc1ccc(C[C@H](Nc2ccccc2C(=O)c2ccccc2)C(=O)O)cc1` [FARGLITAZAR], the solubility in data set [1] and in data set [2] was less than 1 µg/mL in each case.

Consider `COC(=O)c1ccccc1N[C@@H](Cc1ccc(OCCc2nc(-c3ccccc3)oc2C)cc1)C(=O)O` [GW7845], for which the Reduction in data set [3] came to 87%; in data set [5] it was 67%; in data set [6], 82%; in data set [7] it was 40%. Also, the values for the solubility in data set [1] and in data set [4] were less than 2 µg/mL and 300 µg/mL (≈ 599 µM), respectively.

As for `Cc1c(C)c2c(c(C)c1O)CCC(C)(COc1ccc(CC3SC(=O)NC3=O)cc1)O2` (configuration not stated) [TROGLITAZONE], the Reduction is given as 81% in data set [3], 59% in data set [5], 85% in data set [6] and 35% in data set [7].
